Laboratory results: ChEMBL document CHEMBL1156430, “Identification of NVP-TAE684, a potent, selective, and efficacious inhibitor of NPM-ALK” (Proc Natl Acad Sci U S A, 2007)

Assays:
[1] = Induction of apoptosis in mouse Ba/F3 NPM-ALK cells at 50 nM after 48 hrs by annexin V assay; type: functional
How it was run: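 Parental Ba/F3 (with IL-3), Ba/F3 NPM-ALK or SU-DHL-1 cells treated with 50 nM or DMSO for 48 h. Annexin V/7-AAD staining read by flow cytometry; percent Annexin V-positive cells counted.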

[2] = molecular target: Nucleophosmin (Mus musculus) (UniProt Q61937); assay: Inhibition of NPM-ALK in mouse Ba/F3 NPM-ALK cells at 50 nM; type: cell-based; conditions: TDE = time-dependent effect
[3] = molecular target: Signal transducer and activator of transcription 3 (Homo sapiens) (UniProt P40763); assay: Inhibition of STAT3 in human Karpas299 cells at 50 nM; type: cell-based; conditions: KARPAS-299, TDE = time-dependent effect
How it was run: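 Ba/F3 NPM-ALK or Karpas-299 cells held at 50 nM for times from 15 min onward. Phospho-NPM-ALK and phospho-STAT3 read by Western blot.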

[4] = Elimination half life in human Karpas299 cells xenografted SCID beige mouse at 20 mg/kg, po; type: ADME, organism-based, KARPAS-299; set-up: dose 20 mg/kg, route oral; conditions: in vivo
How it was run: (§1)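 Mice given a single oral dose of 20 mg/kg as a solution in 10% 1-methyl-2-pyrrolidinone/90% PEG 300. Plasma levels measured to give Cmax, bioavailability and elimination half-life.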

[5] = Bioavailability in human Karpas299 cells xenografted SCID beige mouse at 20 mg/kg; type: ADME, organism-based, KARPAS-299; conditions: in vivo; how it was run: as §1
[6] = Antiproliferative activity against mouse Ba/F3 NPM-ALK cells assessed as luciferase expression after 2 to 3 days; type: functional, cell-based
How it was run: (§2)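 Ba/F3 cells carrying luciferase, either parental (with IL-3) or transformed by NPM-ALK or TEL-kinase fusions, 25,000 per well with serial dilutions or DMSO for 2–3 days. Bright-Glo luminescence taken as proliferation/survival. IC50 from curve fit.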

[7] = Cytotoxicity against mouse parental Ba/F3 cells assessed as luciferase expression up to 1 uM after 2 to 3 days; type: cell-based; conditions: baf3; how it was run: as §2
KARPAS-299 = assay: Antiproliferative activity against human Karpas299 cells assessed as luciferase expression after 72 hrs; type: functional, cell-based; conditions: KARPAS-299, 72 h
How it was run: (§3)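 Luciferase-expressing Karpas-299 or SU-DHL-1 cells, 25,000 per well, exposed to serial dilutions or DMSO for 72 h. Bright-Glo luminescence normalized to DMSO wells as percent survival. IC50 from curve fit.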

SU-DHL-1 = assay: Antiproliferative activity against human SUDHL1 cells assessed as luciferase expression after 72 hrs; type: functional, cell-based; conditions: SU-DHL-1, 72 h; how it was run: as §3
[8] = molecular target: Nucleophosmin (Mus musculus) (UniProt Q61937); assay: Inhibition of NPM-ALK autophosphorylation in mouse Ba/F3 NPM-ALK cells after 4 hrs; type: cell-based
How it was run: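 Ba/F3 NPM-ALK cells exposed to a range of concentrations for 4 h. NPM-ALK autophosphorylation read by Western blot. IC50 from quantified band intensities.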

BaF3 = assay: Inhibition of mouse wild type BaF3/WT Luc+ cell proliferation; type: functional, cell-based; how it was run: as §2
[9] = molecular target: T1, Signal transducer and activator of transcription 5A (Homo sapiens) (UniProt P42229); assay: Inhibition of STAT5 phosphorylation in human Karpas299 cells; type: cell-based; conditions: KARPAS-299
T1 sequence (whole entry): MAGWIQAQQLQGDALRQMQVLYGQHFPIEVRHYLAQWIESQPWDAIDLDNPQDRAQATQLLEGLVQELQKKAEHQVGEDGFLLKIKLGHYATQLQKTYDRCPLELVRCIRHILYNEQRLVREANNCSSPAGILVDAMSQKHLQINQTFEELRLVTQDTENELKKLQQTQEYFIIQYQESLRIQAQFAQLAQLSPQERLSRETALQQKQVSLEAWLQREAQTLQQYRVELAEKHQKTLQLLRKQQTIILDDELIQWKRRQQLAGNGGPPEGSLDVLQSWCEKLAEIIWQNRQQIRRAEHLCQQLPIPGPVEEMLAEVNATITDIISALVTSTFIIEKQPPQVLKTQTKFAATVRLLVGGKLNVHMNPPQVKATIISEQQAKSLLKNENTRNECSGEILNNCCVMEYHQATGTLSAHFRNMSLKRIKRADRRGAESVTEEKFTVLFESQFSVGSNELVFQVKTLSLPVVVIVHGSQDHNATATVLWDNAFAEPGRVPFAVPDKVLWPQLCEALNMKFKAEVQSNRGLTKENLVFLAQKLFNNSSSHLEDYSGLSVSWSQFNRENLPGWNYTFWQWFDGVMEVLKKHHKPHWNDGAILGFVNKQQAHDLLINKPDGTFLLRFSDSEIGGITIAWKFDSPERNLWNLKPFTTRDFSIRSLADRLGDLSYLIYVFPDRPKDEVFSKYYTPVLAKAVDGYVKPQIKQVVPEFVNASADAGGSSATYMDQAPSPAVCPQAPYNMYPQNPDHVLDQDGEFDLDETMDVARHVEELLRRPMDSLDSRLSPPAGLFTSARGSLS
How it was run: (§4)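 Ba/F3 NPM-ALK, Karpas-299 or SU-DHL-1 cells treated for 4 h with DMSO or increasing concentrations. STAT3 and STAT5 phosphorylation read by Western blot of lysates.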

[10] = molecular target: Signal transducer and activator of transcription 3 (Mus musculus) (UniProt P42227); assay: Inhibition of STAT3 phosphorylation in mouse Ba/F3 NPM-ALK cells; type: cell-based; how it was run: as §4
[11] = molecular target: Signal transducer and activator of transcription 3 (Homo sapiens) (UniProt P40763); assay: Inhibition of STAT3 phosphorylation in human Karpas299 cells; type: cell-based; conditions: KARPAS-299; how it was run: as §4
[12] = molecular target: Signal transducer and activator of transcription 3 (Homo sapiens) (UniProt P40763); assay: Inhibition of STAT3 phosphorylation in human SUDHL1 cells; type: cell-based; how it was run: as §4
[13] = molecular target: T2, Signal transducer and activator of transcription 5A (Mus musculus) (UniProt P42230); assay: Inhibition of STAT5 phosphorylation in mouse Ba/F3 NPM-ALK cells; type: cell-based; how it was run: as §4
T2 sequence (whole entry): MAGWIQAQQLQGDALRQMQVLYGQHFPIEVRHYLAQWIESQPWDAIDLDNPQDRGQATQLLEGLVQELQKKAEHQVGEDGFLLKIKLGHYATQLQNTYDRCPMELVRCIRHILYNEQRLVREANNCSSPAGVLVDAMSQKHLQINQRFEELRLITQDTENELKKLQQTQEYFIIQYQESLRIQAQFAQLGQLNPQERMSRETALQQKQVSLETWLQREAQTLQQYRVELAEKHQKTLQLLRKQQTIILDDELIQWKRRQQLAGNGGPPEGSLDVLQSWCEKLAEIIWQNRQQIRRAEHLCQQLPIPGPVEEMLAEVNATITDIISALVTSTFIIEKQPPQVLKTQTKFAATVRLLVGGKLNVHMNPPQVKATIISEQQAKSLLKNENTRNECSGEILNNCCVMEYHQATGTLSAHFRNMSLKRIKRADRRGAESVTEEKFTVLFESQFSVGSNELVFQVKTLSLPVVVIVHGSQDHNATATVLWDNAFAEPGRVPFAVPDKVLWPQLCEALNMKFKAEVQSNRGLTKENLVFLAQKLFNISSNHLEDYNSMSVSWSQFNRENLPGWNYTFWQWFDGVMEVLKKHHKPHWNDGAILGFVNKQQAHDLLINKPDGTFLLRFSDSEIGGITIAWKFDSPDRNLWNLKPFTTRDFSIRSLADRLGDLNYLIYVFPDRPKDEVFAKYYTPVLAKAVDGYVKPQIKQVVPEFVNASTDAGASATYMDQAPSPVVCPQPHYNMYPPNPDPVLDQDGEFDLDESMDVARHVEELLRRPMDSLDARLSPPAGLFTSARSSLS

[14] = molecular target: T1, Signal transducer and activator of transcription 5A (Homo sapiens); assay: Inhibition of STAT5 phosphorylation in human SUDHL1 cells; type: cell-based; how it was run: as §4

Signal transducer and activator of transcription 3 (Homo sapiens), sequence (P40763 whole entry): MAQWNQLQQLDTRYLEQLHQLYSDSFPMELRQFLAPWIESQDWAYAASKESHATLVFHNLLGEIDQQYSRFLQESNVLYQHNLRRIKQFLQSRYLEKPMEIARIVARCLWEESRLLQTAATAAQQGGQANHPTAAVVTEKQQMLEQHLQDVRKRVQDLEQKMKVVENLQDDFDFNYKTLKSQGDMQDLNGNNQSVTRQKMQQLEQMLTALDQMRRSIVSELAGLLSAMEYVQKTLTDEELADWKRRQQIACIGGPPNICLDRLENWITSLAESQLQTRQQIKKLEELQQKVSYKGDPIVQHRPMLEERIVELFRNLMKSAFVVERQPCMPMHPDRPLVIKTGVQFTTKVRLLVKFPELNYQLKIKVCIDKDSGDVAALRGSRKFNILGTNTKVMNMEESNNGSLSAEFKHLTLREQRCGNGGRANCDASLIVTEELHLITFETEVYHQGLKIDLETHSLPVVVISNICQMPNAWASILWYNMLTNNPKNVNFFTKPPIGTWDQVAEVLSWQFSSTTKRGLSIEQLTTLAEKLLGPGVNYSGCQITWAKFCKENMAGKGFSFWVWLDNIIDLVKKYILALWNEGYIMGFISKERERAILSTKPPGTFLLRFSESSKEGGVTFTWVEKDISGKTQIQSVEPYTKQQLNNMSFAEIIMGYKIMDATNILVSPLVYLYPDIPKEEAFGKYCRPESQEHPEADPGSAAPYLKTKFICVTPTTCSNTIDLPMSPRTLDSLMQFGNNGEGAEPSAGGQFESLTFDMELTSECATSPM
Nucleophosmin (Mus musculus), sequence (Q61937 whole entry): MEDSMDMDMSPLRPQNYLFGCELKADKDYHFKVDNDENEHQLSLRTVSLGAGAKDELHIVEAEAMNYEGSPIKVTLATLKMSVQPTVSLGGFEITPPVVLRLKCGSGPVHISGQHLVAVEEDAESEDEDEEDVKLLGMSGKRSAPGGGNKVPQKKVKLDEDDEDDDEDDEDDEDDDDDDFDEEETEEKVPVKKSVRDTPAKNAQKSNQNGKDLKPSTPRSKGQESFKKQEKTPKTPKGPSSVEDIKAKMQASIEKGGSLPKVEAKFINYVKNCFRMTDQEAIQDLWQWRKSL
Signal transducer and activator of transcription 3 (Mus musculus), sequence (P42227 whole entry): as the sequence (P40763 whole entry) above, with E760D counted along it

Activity [2]: tde
Activity [3]: tde
half-life [4]: 12 h
bioavailability [5]: 60%
IC50 (KARPAS-299): 3 nM
IC50 (SU-DHL-1): 2 nM
Activity [8]: Dose-dependent effect
IC50 (BaF3): 2750 nM
Activity [9]: Dose-dependent effect
Activity [10]: Dose-dependent effect
Activity [11]: Dose-dependent effect
Activity [12]: Dose-dependent effect
Activity [13]: Dose-dependent effect
Activity [14]: Dose-dependent effect
Structure (SMILES): COc1cc(N2CCC(N3CCN(C)CC3)CC2)ccc1Nc1ncc(Cl)c(Nc2ccccc2S(=O)(=O)C(C)C)n1 [TAE-684]
Activity [1]: 85%
IC50 [6]: 3 nM
Activity [7]: Not Active
